Data published in ChEMBL document CHEMBL4732082, “Development of novel benzimidazole-derived neddylation inhibitors for suppressing tumor growth invitro and invivo” (Eur J Med Chem, 2021).
Calls of active or inactive are those of the source. The rule behind the calls is not given here.

Assays:
[1] = system: A549; test: Induction of apoptosis in human A549 cells assessed as early apoptotic cells at 20 uM after 48 hrs by Annexin V-FITC/PI double staining based flow cytometric analysis (reference value: 2.04%); format: functional
[2] = Toxicity in nude mouse assessed as effect on body weight at 30 mg/kg, qd after 24 days; format: organism-based; conditions: in vivo, 576 h, time 24 day
In short: (§1)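 Female nude mice were inoculated subcutaneously with 2×10^6 A549 cells in 0.1 mL PBS. At tumor volume 70–100 mm³, mice were randomized into 5 groups of 6. Dosing was ip or oral gavage, once daily on a 5-days-on/2-days-off schedule, with 10% 2-hydroxypropyl-β-cyclodextrin/water as vehicle control. Body weight and tumor volume were measured every two days; tumors were weighed at sacrifice. Significance by two-tailed Student's t-test.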

[3] = system: A549; test: Induction of apoptosis in human A549 cells assessed as increase in ratio of early and late apoptotic cells at 10 to 40 uM after 48 hrs by Annexin V-FITC/PI double staining based flow cytometric analysis (reference value: 2.6%); format: functional; conditions: dose 10-40 µM
[4] = system: A549; test: Induction of p27 accumulation in human A549 cells at 50 uM incubated for 6 to 12 hrs by Western blot analysis; format: functional, cell-based; conditions: time 6-12 hrs
In short: (§2)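 A549 cells were treated 6 or 12 h with graded concentrations (4.5–75 μM) against a 0.1% DMSO control. Cells were washed in cold PBS, lysed in RIPA on ice and cleared by centrifugation, and protein was normalized. Cullin-Nedd8 was resolved on non-reducing SDS-PAGE and Wee1/p27 under reducing conditions, then detected by Western blot.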

[5] = system: A549; test: Induction of apoptosis in human A549 cells assessed as live cells at 10 uM after 48 hrs by Annexin V-FITC/PI double staining based flow cytometric analysis (reference value: 91.8%); format: functional
[6] = Cytotoxicity against human […] cells incubated for 48 hrs by CCK-8 assay; format: cell-based
In short: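 Cells from ATCC, passaged six times, grown in DMEM with 10% FBS and penicillin/streptomycin at 37 °C under 5% CO2. Seeded at 2500 cells/well, cultured overnight, treated 48 h, viability read by CCK-8. Run in triplicate; values are the mean of three experiments.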

[7] = target: T1, NEDD8-activating enzyme E1 catalytic subunit (Homo sapiens, UniProt Q8TBC4); test: Inhibition of NAE (unknown origin)-mediated neddylation assessed as suppression of cullin1-Nedd8 adduct formation preincubated for 10 mins followed by ATP addition and measured after 30 mins by immunoblot analysis
T1 sequence (Q8TBC4 whole entry): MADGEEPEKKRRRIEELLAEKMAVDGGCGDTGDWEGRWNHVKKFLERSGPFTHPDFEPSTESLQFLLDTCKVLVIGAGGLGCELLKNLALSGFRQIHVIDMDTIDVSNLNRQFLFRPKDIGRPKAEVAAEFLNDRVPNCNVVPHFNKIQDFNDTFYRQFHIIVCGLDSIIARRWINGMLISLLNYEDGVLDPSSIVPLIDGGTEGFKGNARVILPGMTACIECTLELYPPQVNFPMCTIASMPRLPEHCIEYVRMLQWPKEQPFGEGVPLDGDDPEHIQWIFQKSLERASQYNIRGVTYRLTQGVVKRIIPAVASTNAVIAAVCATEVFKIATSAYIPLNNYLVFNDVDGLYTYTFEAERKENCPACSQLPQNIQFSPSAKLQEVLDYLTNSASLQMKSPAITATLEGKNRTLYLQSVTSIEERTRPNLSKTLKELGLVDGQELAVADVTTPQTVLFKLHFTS

[8] = system: A549; test: Induction of cellular senescence in human A549 cells at 10 uM by SA-beta-gal-staining based assay; format: functional, cell-based
[9] = system: A549; test: Antitumor activity against human A549 cells xenografted in nude mouse assessed as decrease in tumor weight at 30 mg/kg, ip qd for 5 days on and 2 days off dosing and measured after 24 days post-treatment; format: functional, organism-based; conditions: time 24.0 day; in short: as §1
[10] = target: T2, NEDD8-activating enzyme E1 regulatory subunit (Homo sapiens) (UniProt Q13564); test: Inhibition of NAE-mediated neddylation in human A549 cells assessed as suppression of cullin4a-Nedd8 adduct formation at 12.5 to 25 uM measured after 6 to 12 hrs by Western blot analysis; format: cell-based; conditions: dose 12.5-25 µM, time 6-12 hrs; in short: as §2
T2 sequence (whole entry): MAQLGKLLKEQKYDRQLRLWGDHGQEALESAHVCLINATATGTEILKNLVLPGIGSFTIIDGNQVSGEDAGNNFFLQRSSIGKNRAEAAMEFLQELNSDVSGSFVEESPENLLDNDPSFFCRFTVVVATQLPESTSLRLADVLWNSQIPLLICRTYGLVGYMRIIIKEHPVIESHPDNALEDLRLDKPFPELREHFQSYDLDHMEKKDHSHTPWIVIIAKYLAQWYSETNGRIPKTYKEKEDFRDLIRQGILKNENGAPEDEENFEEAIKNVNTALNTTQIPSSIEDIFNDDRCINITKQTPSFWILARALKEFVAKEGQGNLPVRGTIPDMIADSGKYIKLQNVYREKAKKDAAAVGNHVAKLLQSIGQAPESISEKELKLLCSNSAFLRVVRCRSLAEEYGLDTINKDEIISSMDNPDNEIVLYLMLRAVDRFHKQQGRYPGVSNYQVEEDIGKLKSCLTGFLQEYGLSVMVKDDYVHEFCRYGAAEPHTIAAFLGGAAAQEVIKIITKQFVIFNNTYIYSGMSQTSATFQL

IC50 [7]: 5.51 µM | inhibition [10]: Active
SMILES: CCOc1nc2cccc(C(=O)NCCc3ccc(Cl)cc3Cl)c2n1Cc1ccc(-c2ccccc2-c2nnn[nH]2)cc1
Activity [1]: 18.6% | Activity [2]: Non-Toxic | Activity [3]: 35.81% | Activity [4]: Active | Activity [5]: 91.8% | IC50 [6]: 76.1 µM | Activity [8]: Active | Activity [9]: Active
